The text below walks through data of ChEMBL document CHEMBL1132274, “2,7-Disubstituted amidofluorenone derivatives as inhibitors of human telomerase” (J Med Chem, 1999).

The term IC50 denotes the concentration that gives 50% inhibition. Low values mean greater potency in that assay, high ones weaker potency in that assay.

Activity calls are given as the source filed them. The calls are words filed in the database; no cut-off is given here.

Experiment [1] deals with A2780. Description: Cytotoxicity measured in human ovarian cell line A2780 using sulforhodamine B (SRB) assay. Format: functional, cell-based. An outline of the steps: (§1)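 SRB growth-inhibition assay in human ovarian carcinoma cells: 3000–6000 cells/well attached overnight, then salts (dissolved at 500 μM in water) added in quadruplicate at final 0.05, 0.25, 1, 5 and 25 μM. After 96 h, cells fixed with ice-cold 10% TCA and stained with 0.4% SRB. Mean A540 expressed as % of untreated control; IC50 = concentration giving 50% growth inhibition.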
Background: The SRB assay estimates cell density from bound dye.

Experiment [2] concerns CH1. Description: Cytotoxicity measured in human ovarian cell line CH1 using sulforhodamine B (SRB) assay. The format is functional, cell-based. An outline of the steps:
as §1

Experiment [3] relates to SK-OV-3. Description: Cytotoxicity measured in human ovarian cell line SKOV-3 using sulforhodamine B (SRB) assay. The format is functional, cell-based. An outline of the steps: as §1
In experiment [4] the target is DNA polymerase I, thermostable (Thermus aquaticus) (UniProt P19821). In words: Inhibitory activity against taq polymerase at 10 uM; No inhibition.
For experiment [5] the target is unchanged. In words: Inhibitory activity against taq polymerase at 20 uM; No inhibition.
Experiment [6] has the same target. Description: Inhibitory activity against taq polymerase at 50 uM; Significant.
For experiment [7], the target named is Telomerase reverse transcriptase (Homo sapiens, UniProt O14746). In words: Inhibitory activity against telomerase. The method in brief: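 Modified TRAP with extract from exponentially growing A2780 ovarian carcinoma cells. Telomerase then inactivated at 80 °C for 5 min, CX primer and Taq added, 31 PCR cycles. Products analysed by denaturing PAGE with phosphorimaging/autoradiography, or by filter scintillation counting.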

Experiment [8] relates to CH1. Description: Cytotoxicity activity was measured in human ovarian cell line CH1 using sulforhodamine B (SRB) assay. The format is functional, cell-based. The method in brief:
as §1

In experiment [9] the test system is SK-OV-3. Description: Cytotoxicity activity was measured in human ovarian cell line SKOV-3 using sulforhodamine B (SRB) assay. Format: functional, cell-based. An outline of the steps: as §1
Experiment [10] deals with DNA polymerase I, thermostable (Thermus aquaticus) (UniProt P19821). Description: Inhibitory activity against taq polymerase at 50 uM; Slight.
In experiment [11] the test system is A2780. In words: Cytotoxicity activity of the compound was measured in human ovarian cell line A2780 using sulforhodamine B (SRB) assay. Format: functional, cell-based. An outline of the steps: as §1
Experiment [12] concerns the target DNA polymerase I, thermostable (Thermus aquaticus) (UniProt P19821). In words: Inhibitory activity against taq polymerase at 50 uM; No inhibition.

Sequence of DNA polymerase I, thermostable (Thermus aquaticus) (P19821 whole entry): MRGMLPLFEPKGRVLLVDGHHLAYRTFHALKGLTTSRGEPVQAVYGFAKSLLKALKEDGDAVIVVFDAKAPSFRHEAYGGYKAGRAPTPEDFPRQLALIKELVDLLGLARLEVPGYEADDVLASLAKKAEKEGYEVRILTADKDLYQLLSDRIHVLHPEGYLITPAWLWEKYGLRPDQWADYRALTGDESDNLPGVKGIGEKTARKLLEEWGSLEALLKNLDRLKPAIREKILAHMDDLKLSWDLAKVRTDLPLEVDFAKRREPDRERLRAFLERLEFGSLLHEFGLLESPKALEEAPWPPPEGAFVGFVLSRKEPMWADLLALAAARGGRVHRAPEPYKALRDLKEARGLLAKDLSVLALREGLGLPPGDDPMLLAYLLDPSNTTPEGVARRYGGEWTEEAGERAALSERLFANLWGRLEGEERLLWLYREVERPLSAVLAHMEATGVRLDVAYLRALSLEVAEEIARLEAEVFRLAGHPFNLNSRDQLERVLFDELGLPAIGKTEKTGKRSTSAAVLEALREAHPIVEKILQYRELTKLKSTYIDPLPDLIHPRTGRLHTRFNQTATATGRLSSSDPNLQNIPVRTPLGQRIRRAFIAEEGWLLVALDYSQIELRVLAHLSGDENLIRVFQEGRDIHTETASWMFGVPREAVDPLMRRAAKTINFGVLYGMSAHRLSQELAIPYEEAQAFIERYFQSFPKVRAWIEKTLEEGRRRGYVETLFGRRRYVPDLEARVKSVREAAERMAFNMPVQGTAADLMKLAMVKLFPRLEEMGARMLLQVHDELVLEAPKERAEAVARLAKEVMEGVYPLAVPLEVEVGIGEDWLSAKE
Sequence of Telomerase reverse transcriptase (O14746 whole entry): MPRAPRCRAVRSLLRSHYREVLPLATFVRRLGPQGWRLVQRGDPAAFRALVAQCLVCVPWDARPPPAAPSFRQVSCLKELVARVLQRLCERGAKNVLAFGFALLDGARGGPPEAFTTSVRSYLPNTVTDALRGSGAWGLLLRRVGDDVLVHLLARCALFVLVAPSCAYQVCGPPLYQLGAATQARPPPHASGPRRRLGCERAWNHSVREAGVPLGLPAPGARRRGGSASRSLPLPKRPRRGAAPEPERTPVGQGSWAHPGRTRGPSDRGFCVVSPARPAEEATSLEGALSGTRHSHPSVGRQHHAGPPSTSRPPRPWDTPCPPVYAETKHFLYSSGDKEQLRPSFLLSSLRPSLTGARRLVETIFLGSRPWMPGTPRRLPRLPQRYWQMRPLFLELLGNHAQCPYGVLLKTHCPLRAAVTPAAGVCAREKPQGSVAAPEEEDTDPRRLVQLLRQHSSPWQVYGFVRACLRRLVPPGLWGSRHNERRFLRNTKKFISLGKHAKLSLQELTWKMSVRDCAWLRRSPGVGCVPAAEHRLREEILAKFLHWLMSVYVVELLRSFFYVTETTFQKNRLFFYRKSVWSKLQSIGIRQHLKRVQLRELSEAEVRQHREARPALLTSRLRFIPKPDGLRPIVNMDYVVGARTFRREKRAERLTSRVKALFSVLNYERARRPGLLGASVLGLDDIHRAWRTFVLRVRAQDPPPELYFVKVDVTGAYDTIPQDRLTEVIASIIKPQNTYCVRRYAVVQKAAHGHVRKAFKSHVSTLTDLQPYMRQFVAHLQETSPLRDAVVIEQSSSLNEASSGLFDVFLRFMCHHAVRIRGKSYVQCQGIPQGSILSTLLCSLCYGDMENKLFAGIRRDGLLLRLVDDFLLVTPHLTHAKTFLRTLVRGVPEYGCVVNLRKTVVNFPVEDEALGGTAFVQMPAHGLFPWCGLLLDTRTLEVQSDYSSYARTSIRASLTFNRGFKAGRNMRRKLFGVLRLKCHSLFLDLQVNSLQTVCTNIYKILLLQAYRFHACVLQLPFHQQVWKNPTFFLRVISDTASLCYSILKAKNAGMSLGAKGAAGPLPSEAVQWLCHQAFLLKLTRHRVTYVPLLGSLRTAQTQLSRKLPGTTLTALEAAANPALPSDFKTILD

`C[N+]1(CCC(=O)Nc2ccc3c(c2)C(=O)c2cc(NC(=O)CC[N+]4(C)CCCCC4CCO)ccc2-3)CCCCC1CCO` (stereo unspecified): the IC50 in experiment [1] is 5.2 µM; in [2], 3.15 µM; in experiment [3] it was 5.2 µM; in [7], above 20 µM. The inhibition result in experiment [4] and in experiment [5] was “inactive” each time. The inhibition entry in experiment [6] was “Significant”.

Turning to `C[N+]1(CCC(=O)Nc2ccc3c(c2)C(=O)c2cc(NC(=O)CC[N+]4(C)CCC(O)CC4)ccc2-3)CCC(O)CC1` (stereo unspecified), the IC50 in experiment [1] was 2.4 µM; in experiment [8], 1.95 µM; in [9], 4.7 µM; in [7], above 20 µM. The inhibition entry in [4] and in [5] was “inactive” each time. For the same compound, the inhibition result in [10] was “Weak inhibition”.

Consider `CN1CCN(CCC(=O)Nc2ccc3c(c2)C(=O)c2cc(NC(=O)CCN4CCN(C)CC4)ccc2-3)CC1`, for which the IC50 was above 25 µM in experiment [11], above 25 µM in experiment [2], above 25 µM in [3] and 44 µM in experiment [7]. The inhibition result in experiment [4], in experiment [5] and in experiment [12] was “inactive” throughout.
